From ChEMBL document CHEMBL1134361, “C-Isoprenylation of flavonoids enhances binding affinity toward P-glycoprotein and modulation of cancer cell chemoresistance” (J Med Chem, 2001)

Legend:
[1] = Hydrophobicity index was determined in C18 reverse phase silica gel 20 * 20 cm plates in methanol:water (8:2).; type: ADME
[2] = Effect of Chrysin Alkylation on the Binding to PgP Cytosolic Domain.; type: ADME
Outline: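 Recombinant Pgp C-terminal cytosolic domain NBD2 (0.5 µM) in 20 mM potassium phosphate pH 6.8 with 0.5 M NaCl, 20% glycerol and 0.01% heptylcarbamoyl glucoside, 25 °C. Ligand titrated in aliquots up to 20 µM. Tryptophan fluorescence (ex 295 nm, em 310–360 nm) integrated; inner-filter corrected with N-acetyltryptophanamide. Curve fit gave KD and percent maximal quenching.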

[3] = Partition coefficient (logP); type: physicochemical; conditions: octanol/water
Outline: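 Log P estimated by extrapolation from a log P vs R_M calibration curve built with quercetine and platanetine data.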

K562 = experiment: Relative daunomycin accumulation was determined in PgP-positive leukemic K562/R7 cells with daunomycin at a concentration of 10 uM; type: functional, Homo sapiens
Outline: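 K562/R7 human leukemic cells with high Pgp (1 million/mL RPMI 1640) incubated 1 h at 37 °C with 10 µM daunomycin (final), with or without 10 µM modulator. Cells washed three times in ice-cold PBS, kept on ice, intracellular drug fluorescence read by flow cytometry. Fluorescence shift expressed relative to that of 2 µM cyclosporin A reference. Duplicates, at least three experiments.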

[4] = Direct binding to PgP recombinant cytosolic domain was measured by percent maximal quenching of the intrinsic fluorescence.; type: ADME; conditions: cytosol
Outline: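 Recombinant C-terminal cytosolic NBD2 of Pgp at 0.5 µM in 20 mM potassium phosphate pH 6.8 with 0.5 M NaCl, 20% glycerol and 0.01% heptylcarbamoyl glucopyranoside detergent, 25 °C. Excitation at 295 nm, emission scanned 310–360 nm and integrated, buffer-corrected. Ligand added stepwise up to 20 µM. Inner-filter correction used N-acetyltryptophanamide. Curve fitting gave K_D and percent maximal quenching.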

## CC(C)=CCC/C(C)=C\Cc1c(O)cc(O)c2c(=O)cc(-c3ccccc3)oc12
[1]
  Hydrophobicity index: 1.35
[2]
  Kd: 25 nM
[3]
  logP: 6.71
K562
  Relative daunomycin accumulation: 0.9
[4]
  Delta Fmax: 67%

## O=c1cc(-c2ccccc2)oc2cc(O)c(Cc3ccccc3)c(O)c12
[1]
  Hydrophobicity index: 0.754
[2]
  Kd: 340 nM
[3]
  logP: 6.1
K562
  Relative daunomycin accumulation: 0.09
[4]
  Delta Fmax: 72.4%

## COc1cc2oc(-c3ccccc3)cc(=O)c2c(O)c1C
[1]
  Hydrophobicity index: 0.842
[2]
  Kd: 1300 nM
[3]
  logP: 6.18
K562
  Relative daunomycin accumulation: 0.3
[4]
  Delta Fmax: 57.3%

## COc1cc(O)c2c(=O)cc(-c3ccccc3)oc2c1 [TECHTOCHRYSIN]
[1]
  Hydrophobicity index: 0.719
[2]
  Kd: 6300 nM
[3]
  logP: 6.06
K562
  Relative daunomycin accumulation: 0.23
[4]
  Delta Fmax: 68.1%

## CC(C)=CCc1c(O)cc2oc(-c3ccccc3)cc(=O)c2c1O
[1]
  Hydrophobicity index: 0.812
[2]
  Kd: 300 nM
[3]
  logP: 6.15
K562
  Relative daunomycin accumulation: 0.83
[4]
  Delta Fmax: 83.4%

## CC(C)Oc1cc(O)c2c(=O)cc(-c3ccccc3)oc2c1
[1]
  Hydrophobicity index: 0.898
[2]
  Kd: 1320 nM
[3]
  logP: 6.24
K562
  Relative daunomycin accumulation: 0.3
[4]
  Delta Fmax: 53.2%

## CC(C)=CCc1c(O)cc(O)c2c(=O)cc(-c3ccccc3)oc12
[1]
  Hydrophobicity index: 0.853
[2]
  Kd: 280 nM
[3]
  logP: 6.2
K562
  Relative daunomycin accumulation: 1.52
[4]
  Delta Fmax: 81%

## CC(C)c1c(O)cc2oc(-c3ccccc3)cc(=O)c2c1O
[1]
  Hydrophobicity index: 0.608
[2]
  Kd: 210 nM
[3]
  logP: 5.95
K562
  Relative daunomycin accumulation: 0.24
[4]
  Delta Fmax: 39%

## O=c1cc(-c2ccccc2)oc2c(Cc3ccccc3)c(O)cc(O)c12
[1]
  Hydrophobicity index: 0.754
[2]
  Kd: 990 nM
[3]
  logP: 6.1
K562
  Relative daunomycin accumulation: 0.25
[4]
  Delta Fmax: 99.1%

## O=c1cc(-c2ccccc2)oc2c(Cc3ccccc3)c(O)c(Cc3ccccc3)c(O)c12
[1]
  Hydrophobicity index: 1.06
[2]
  Kd: 36 nM
[3]
  logP: 6.41
K562
  Relative daunomycin accumulation: 0.39
[4]
  Delta Fmax: 40.9%

## CC(C)=CCc1c(O)c(CC=C(C)C)c2oc(-c3ccccc3)cc(=O)c2c1O
[1]
  Hydrophobicity index: 1.296
[2]
  Kd: 15 nM
[3]
  logP: 6.56
K562
  Relative daunomycin accumulation: 0.84
[4]
  Delta Fmax: 21.5%

## O=c1cc(-c2ccccc2)oc2cc(OCc3ccccc3)cc(O)c12
[1]
  Hydrophobicity index: 1.076
[2]
  Kd: 68 nM
[3]
  logP: 6.42
K562
  Relative daunomycin accumulation: 0.27
[4]
  Delta Fmax: 29.3%

## CC(C)Oc1cc2oc(-c3ccccc3)cc(=O)c2c(O)c1C(C)C
[1]
  Hydrophobicity index: 1.248
[2]
  Kd: 280 nM
[3]
  logP: 6.6
K562
  Relative daunomycin accumulation: 0.29
[4]
  Delta Fmax: 44.5%

## O=c1cc(-c2ccccc2)oc2cc(O)cc(O)c12 [CHRYSIN]
[1]
  Hydrophobicity index: 0.358
[2]
  Kd: 13100 nM
[3]
  logP: 5.7
K562
  Relative daunomycin accumulation: 0.2
[4]
  Delta Fmax: 94.6%

## CC(C)=CCC/C(C)=C\Cc1c(O)cc2oc(-c3ccccc3)cc(=O)c2c1O
[1]
  Hydrophobicity index: 1.288
[2]
  Kd: 45 nM
[3]
  logP: 6.64
K562
  Relative daunomycin accumulation: 0.81
[4]
  Delta Fmax: 48.2%

## CC(C)Oc1c(C(C)C)c(O)c2c(=O)cc(-c3ccccc3)oc2c1C(C)C
[1]
  Hydrophobicity index: 1.479
[2]
  Kd: 33 nM
[3]
  logP: 6.84
K562
  Relative daunomycin accumulation: 0.29
[4]
  Delta Fmax: 38.4%

## Cc1c(O)cc2oc(-c3ccccc3)cc(=O)c2c1O
[1]
  Hydrophobicity index: 0.512
[2]
  Kd: 3100 nM
[3]
  logP: 5.85
K562
  Relative daunomycin accumulation: 0.2
[4]
  Delta Fmax: 46.6%
